High-throughput results (PubChem)
ALR inh: inhibitors of human sulfhydryl oxidase ALR | purified ALR, DTT oxidation, H2O2 HRP-luminol luminescence | inhibition, % (no concentration beside the values) | actives 3.8% (n = 290,000);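 active means mean replicate inhibition above about 79%, with every replicate also reaching it, limit read from the data; inconclusive means only one of the two criteria met; inactive means mean below limit and not every replicate reaching it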
Target sequence (P55789 whole entry, looked up): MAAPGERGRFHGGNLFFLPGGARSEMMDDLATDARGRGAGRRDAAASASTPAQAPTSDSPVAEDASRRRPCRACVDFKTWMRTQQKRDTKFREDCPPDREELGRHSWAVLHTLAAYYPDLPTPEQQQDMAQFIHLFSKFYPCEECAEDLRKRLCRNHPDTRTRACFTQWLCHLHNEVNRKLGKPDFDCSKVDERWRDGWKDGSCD
T cell modulator: T cell immune modulators affecting CD8 T cell-vesicle binding; 2C CD8+ T cell-vesicle binding, flow cytometry; stronger effect = lower value; response (vesicle binding), % at 7 µM; actives 0.068% (n = 330,000); AID 2052;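 active means response, share of CD8 T cells binding vesicles, and their 90th percentile fluorescence all below set limits, cut at about 80% in these data, passing the limit was not always enough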;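 further: values below 100% mean blocked vesicle binding to the CD8+ T cells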
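Benchmarks: naked versus QL9-loaded vesicles / Assay system: purified 2C TCR transgenic mouse naive CD8+ T cells / Technique: high-throughput flow cytometry with anti-B7-1 and anti-CD8 staining / Timing: Cell–vesicle co-incubation 1.5 h at 37 °C, staining 20 min on ice / Read-out: percent CD8+ FL2 mean versus row control / Probe or stimulus: QL9-loaded Drosophila micro-vesicles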
N-glyco inh: N-linked glycosylation inhibition. D54 ERlucT glycosylation luciferase reporter, 24 h; percent of 100 nM tunicamycin response. reporter increase, % at 12.5 µM. actives 0.23% (n = 360,000). AID 588692;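 active means mean luciferase reporter signal, scaled so untreated is 0 and the glycosylation-blocking control 100, at or above a set limit in every replicate; inconclusive means mean reaches the limit but not every replicate does; inactive means mean below the limit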;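 further: luciferase carries N-glycosylation sites so blocking glycosylation raises the light; 0% = median of neutral control wells and 100% = median of 100 nM tunicamycin wells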
Active calls of the source: *; i = inactive; ? = inconclusive; . = no result shown. Many of the other results were omitted from the sample, so hits are more common in it than they were.

SMILES | ALR inh | T cell modulator | N-glyco inh
COc1cc(C(C)=NNC(=O)c2ccncc2)ccc1O | . | . | 0
CCN1CCN(C(=O)C(C)Sc2nc3nc(C)cc(C)n3n2)CC1 (stereo not drawn) | -1 | 423 | 2
CCCC1(CCC)NC(=O)N(CC(=O)Nc2ccc3c(c2)OCCO3)C1=O | 2 | 422 | 0
O=C(CCNS(=O)(=O)c1ccccc1)NCC1CCCCC1 | . | . | 1
O=C(N1CCN(c2ccccc2F)CC1)C1(c2cccs2)CCOCC1 | 3 | 250 | 0
CC(NC(=O)COC(=O)CSc1ccc(F)cc1)c1ccc(F)cc1 (stereo not drawn) | -3 | 474 | 5
CC(Sc1nc2ncc(Cl)cc2[nH]1)C(=O)NC1(C#N)CCCCC1 (stereo not drawn) | 6 | 219 | 0
CN(C)c1ccc2c(=O)cc[nH]c2c1 | . | . | -1
COc1cc(/C=N/NC(=O)c2cccc(C(=O)N/N=C/c3ccc(O)c(OC)c3)n2)ccc1O | 2 | 192 | 1
CN(C)CCn1c2c(c(SCC(=O)Nc3cccc4ccccc34)nc1=O)CCC2 | 14 | 466 | -5
CCOc1ccc(-c2nc(=S)[nH][nH]2)cc1 | . | 398 | 2
COc1ccc(CN(C)C(=O)c2[nH]c(C)c(C(C)=O)c2C)cc1F | 0 | 245 | 1
CC(C)(Cc1ccc(O)cc1)NC(=O)CC(=O)N/N=C/c1ccc(Cl)cc1 | 16 | 119 | 10
Cc1ccc(SCC(=O)NCCN2C(=O)CSC2=O)c(C)c1 | -18 | 169 | 0
COc1ccc(S(=O)(=O)/N=C2/NC(=O)/C(=C/c3ccco3)S2)cc1 | 99* | 164 | 1
COc1ccc(/C=C/C(=O)N2CCN(c3ccccn3)CC2)c(OC)c1OC | 0 | 175 | 1
Cn1c(=O)c2cc(NC(=O)Nc3ccccc3)ccc2n1Cc1ccccc1 | . | . | -3
CCc1nc2ccc(C(=O)N3CCN(C(=O)c4ccco4)CC3)cn2c1N(C)CCC(C)C | . | . | -3
Cc1ccc(OCc2n[nH]c(=S)n2Cc2ccccc2)cc1 | . | 163 | 0
Cc1cccc(NC(=O)CSc2ncnc3sc(C)cc23)c1 | -3 | 350 | 1
COc1ccc(N2CCN(C(=O)Cc3ccc(Cl)cc3)CC2)cc1 | 71 | 121 | 0
CCCCn1c(N)c(N(C(=O)CSc2nnnn2-c2ccccc2C)C2CCCC2)c(=O)[nH]c1=O | . | . | 0
O=C(CN1C(=O)C2CC=CCC2C1=O)Nc1nc2ccc(F)cc2s1 (stereo not drawn) | 98* | 349 | 2
Cc1cccc(C(=O)NC(=S)Nc2ccccc2C(F)(F)F)c1 | -8 | 160 | 1
CCN1CCn2c3c(c4cc(C)ccc42)CCCC31 (stereo not drawn) | 98* | 473 | -3
SMILES | ALR inh | T cell modulator | N-glyco inh
CCN=c1scc(C)n1/N=C/c1ccc(O)c(O)c1O | 99* | 360 | 0
Cc1ccc(-n2ncc3c2CC(C)(C)CC3NC(=O)c2c(C)noc2C)cc1 (stereo not drawn) | -9 | 886 | 0
Oc1ccc(C23CCCC2C2(CCCC2)c2ccc(O)cc2O3)c(O)c1 (stereo not drawn) | 90* | 600 | 0
C[C@@H]1CN([C@H](C)CO)C(=O)c2cc(Br)cnc2O[C@@H]1CN(C)C(=O)CC1CC1 | . | . | 2
COc1ccc(-c2cc(=O)oc3cc(OC(C)C(=O)O)ccc23)cc1 (stereo not drawn) | -6 | 168 | 0
COC(=O)CCCCCCCCC(O)CN1CCCCC1 (stereo not drawn) | -5 | 703 | 1
COc1ccc2c(c1)[C@H]1[C@H](CO2)[C@H](c2ccccc2)[C@]2(C)C(=O)Nc3ccc(F)cc3C(=O)N12 | 0 | 493 | 51*
COC(=O)c1[nH]c2ccc(C)cc2c1NS(=O)(=O)c1ccc(F)c(C)c1 | 30 | 114 | -3
O=C(CC1SC(=O)NC1=O)Oc1ccc(/C=N/NC(=O)c2ccccc2O)cc1 (stereo not drawn) | 99* | 202 | 2
CCN1C(=O)c2ccc(C(=O)Nc3c(C)cc(C)cc3C)cc2C1=O | 1 | 184 | 1
CCc1nc2ccc(C(=O)Nc3ccc4c(c3)OCC(=O)N4)cn2c1N(C)C(=O)C1CCCCC1 | . | . | 4
O=C(NCCC(=O)N(Cc1ccco1)Cc1cccs1)c1ccc([N+](=O)[O-])cc1 | . | . | 0
O=C(COC(=O)/C=C/c1ccc([N+](=O)[O-])cc1)NCC1CCCO1 (stereo not drawn) | 95* | 793 | 0
Cc1csc(NC(=O)CSc2nnc(NC(=O)NC(C)(C)C)s2)n1 | 2 | 310 | -1
COc1cc2oc(-c3ccc(O)cc3)cc(=O)c2c(O)c1OC | 98* | 253 | -1
O=C(CSc1nc2c(c(=O)n1-c1ccc(Cl)cc1)SCC2)Nc1nccs1 | -27 | 324 | 4
Cc1ccc(S(=O)(=O)N2CCN(C(=O)c3cc(S(=O)(=O)N(C)C)ccc3N3CCCC3)CC2)c(C)c1 | . | . | 3
Cc1cccc(C(=O)N2CCCC(N3CCN(c4ccc(F)cc4)CC3)C2)n1 (stereo not drawn) | 99* | 305 | 0
CCCN1C(=O)c2ccc(C(=O)Nc3ccccc3C(=O)O)cc2C1=O | 97* | 225 | 1
CC(C)(C)CC(C)(C)NC(=O)CSCC(=O)Nc1ccc2ccccc2c1 | 99* | 348 | -3
Cc1ccc(OCC(=O)c2cc(C)n(Cc3cccs3)c2C)c([N+](=O)[O-])n1 | . | 186 | -8
CCn1c2ccc(C)cc2c2nnc(NN)nc21 | 99* | 920 | 3
CC1(NC(=O)CSc2nnc(-c3c[nH]c4ccccc34)n2C2CC2)CCS(=O)(=O)C1 (stereo not drawn) | -6 | 390 | -1
Cn1c(CO)cnc1SCC(=O)c1ccc(Cl)cc1 | 99* | 448 | -4
COc1ccccc1NCC(O)Cn1c2ccccc2c2ccccc21 (stereo not drawn) | 87* | 227 | -4
SMILES | ALR inh | T cell modulator | N-glyco inh
COCCn1c(-c2ccccc2)csc1=Nc1cccnc1 | -2 | 168 | -2
O=P(OC1CCCCC1)(OC1CCCCC1)C(Nc1ccccc1)c1cccnc1 (stereo not drawn) | -27 | 158 | 0
Cc1oc(-c2ccc(Cl)cc2)nc1CS(=O)CC(=O)NCCCN1CCOCC1 (stereo not drawn) | 99* | 396 | 2
CC(C)c1ccc(NC2CCCN(C(=O)c3cccs3)C2)cc1 (stereo not drawn) | 99* | 325 | -2
O=C(CN1CCN(C(=O)c2ccccc2Cl)CC1)Nc1cccc(S(=O)(=O)N2CCCC2)c1 | . | . | -1
O=C(O)c1cc(N/N=C/c2ccc(-c3ccccc3)cc2)ccc1Cl | 99* | 159 | -4
CCCC(=O)OCCNc1cc(SCc2ccco2)c2nonc2c1[N+](=O)[O-] | -5 | i | 5
CC(NC(=O)C(=O)N1CCCCC1)C(c1cccs1)N1CCN(c2ccccc2)CC1 (stereo not drawn) | 99* | . | -1
CN1C(=O)/C(=C\c2ccccc2F)Sc2ccc(C(=O)NC3CCN(Cc4ccccc4)CC3)cc21 | 2 | 263 | -8
